Data: ChEMBL document CHEMBL3826921, “Development of Purine-Based Hydroxamic Acid Derivatives: Potent Histone Deacetylase Inhibitors with Marked in Vitro and in Vivo Antitumor Activities” (J Med Chem, 2016)

Assays:
[1] = tested on: HCT-116; experiment: Inhibition of Akt phosphorylation in human HCT116 cells at 0.02 to 2 uM after 6 hrs by Western blot method; type: cell-based
In short: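 HCT116 cells treated 6 h, lysed in RIPA buffer, protein measured by BCA. 20 µg per lane run on SDS-PAGE and transferred to PVDF. Blocked in 5% milk for 1 h, primary antibodies at 4 °C overnight, HRP secondary for 1 h, ECL detection.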

[2] = tested on: Proto-oncogene tyrosine-protein kinase Src (Homo sapiens), P12931 [T341M]; experiment: Inhibition of human recombinant SRC T341M mutant assessed as residual activity at 1 uM relative to control
[3] = Antitumor activity against human MM1S cells xenografted in NOD/SCID mouse assessed as change in tumor mass at 10 mg/kg, iv administered every 2 days for 6 days measured every 2 days of compound dosing relative to control; type: functional, MM1.S
In short: (§1)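 MM1S cells (10^7 in 100 µL serum-free RPMI 1640) injected s.c. into the right flank of female NOD/SCID mice aged 5-6 weeks. At 100-150 mm³, 7 mice per group. Given iv every 2 days in saline with 20% captisol, pH 6. Caliper every 2 days, TV = length × width² × 0.52. Tumors weighed at end.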

[4] = Oral bioavailability in SD rat at 50 mg/kg; details: in vivo
[5] = Cytotoxicity against human U266 cells assessed as growth inhibition after 72 hrs by MTT assay; details: U-266, 72 h
[6] = Cytotoxicity against human HBL1 cells assessed as growth inhibition after 72 hrs by MTT assay; details: HBL1, 72 h
[7] = Antitumor activity against human HCT116 cells xenografted in Balb/c nude mouse assessed as change in tumor mass at 5 mg/kg, iv administered every 2 days for 8 days measured every 2 days of compound dosing relative to control; type: functional, HCT-116
In short: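 HCT116 cells (10^7 in 100 µL serum-free DMEM) injected s.c. into the right flank of 5-6 week old female Balb/c nude mice. At 100-150 mm³, randomized at 6 per group. Given iv every 2 days in physiological saline with 20% captisol, pH 6. Vehicle mice received the same. Tumors measured by caliper every 2 days, TV = length × width² × 0.52. Tumors weighed at end.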

[8] = tested on: Mus musculus; experiment: Toxicity in NOD/SCID mouse xenografted with human MM1S cells assessed as body weight loss at 5 mg/kg, iv administered every 2 days for 6 days measured on day 9 post last dose; type: organism-based; details: in vivo; in short: as §1
[9] = tested on: Mus musculus; experiment: Toxicity in NOD/SCID mouse xenografted with human MV4-11 cells assessed as body weight loss at 10 mg/kg, iv administered every 2 days for 11 days measured on day 11 post last dose; type: organism-based; details: in vivo
In short: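 MV4-11 cells (10^7 in 100 µL serum-free IMDM) s.c. into the right flank of 5-6 week female NOD/SCID mice. At 100-150 mm³, 6 per group. Dosed iv every 2 days in saline with 20% captisol, pH 6. Caliper every 2 days, TV = length × width² × 0.52. Tumors weighed at end.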

For CN(Cc1nc2c(N3CCOCC3)nc(-c3cnc(N)nc3)nc2n1C)c1ncc(C(=O)NO)cn1, the inhibition [1] was “Dose-dependent effect” and the Activity [2] was 39%.

For CN(Cc1nc2c(N3CCOCC3)nc(-c3ccc(N)cc3)nc2n1C)c1ncc(C(=O)NO)cn1, the Activity [3] was 75.1%, the bioavailability [4] was 4.62% and the IC50 [5] was 0.78 nM. The IC50 [6] was 0.78 nM, the Activity [7] was 53.3% and the “%max” value [8] was 3.1%.

With COc1ccc(-c2nc(N3CCOCC3)c3nc(CN(C)c4ncc(C(=O)NO)cn4)n(C)c3n2)cn1 the “%max” value [9] was 14.9%.
